Source: ChEMBL document CHEMBL1126705, “16 beta-([18F]fluoro)estrogens: systematic investigation of a new series of fluorine-18-labeled estrogens as potential imaging agents for estrogen-receptor-positive breast tumors” (J Med Chem, 1993)

Assays:
Rattus norvegicus [1] = experiment: Tested in vivo for the biodistribution in rat uterus/blood at 1 hour after intravenous dose of 15 microCi of the drug and 15 micro g of estradiol; type: ADME, organism-based
In short: (§1)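 Female Sprague-Dawley rats, 25 days old (~40–53 g), ether-anesthetized, given the 18F-labeled estrogen iv via femoral vein in 10% ethanol saline. […] Others were sacrificed by decapitation at 1 or 3 h. Blood and organs were excised, weighed and gamma counted as % injected dose/g, mean ± SD, typically n = 5 (4–6).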

Rattus norvegicus [2] = experiment: Tested in vivo for the biodistribution in rat uterus/muscle after 3 hours following an intravenous dose of 15 microCi of drug in 10%ethanol saline; type: ADME, organism-based, Muscle tissue; in short: as §1
Rattus norvegicus [3] = experiment: Tested in vivo for the biodistribution in rat uterus/muscle at 1 hour after intravenous dose of 15 microCi of the drug and 15 ug of estradiol; type: ADME, organism-based, Muscle tissue; in short: as §1
Rattus norvegicus [4] = experiment: Tested in vivo for the biodistribution in blood of female rat after 3 hours following an intravenous dose of 15 microCi of drug in 10%ethanol saline; type: ADME, organism-based
In short: (§2)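 Ether-anesthetized 25-day-old female Sprague-Dawley rats (~40–53 g) got the [18F] tracer in 10% ethanol saline via femoral vein. Rats were decapitated at 1 or 3 h, and blood and organs were weighed and gamma-counted. Values are % injected dose/g as mean ± SD, n = 5 per time point.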

Rattus norvegicus [5] = experiment: Tested in vivo for the biodistribution in rat bone at 1 hour after intravenous dose of 15 microCi of drug in 10%ethanol saline; type: ADME, organism-based, Bone element; in short: as §2
Rattus norvegicus [6] = experiment: Tested in vivo for the biodistribution in rat bone at 1 hour after intravenous dose of 15 microCi of the drug and 15 ug of estradiol; type: ADME, organism-based, Bone element
Rattus norvegicus [7] = experiment: Tested in vivo for the biodistribution in rat fat after 3 hours following an intravenous dose of 15 microCi of drug in 10%ethanol saline; type: ADME, organism-based, Adipose tissue; in short: as §2
Rattus norvegicus [8] = experiment: Tested in vivo for the biodistribution in rat ovaries after 3 hours following an intravenous dose of 120 microCi of drug in 10%ethanol saline; type: ADME, organism-based, Female gonad
In short: (§3)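 Immature (25-day-old) female Sprague-Dawley rats, ether-anesthetized, given the fluorine-18-labeled estrogen by femoral vein injection in 10% ethanol saline. […] Other groups were killed by decapitation at 1 or 3 h. Blood and organs were weighed and gamma-counted. Data are % injected dose/g, mean ± SD, typically n = 5 per group.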

Rattus norvegicus [9] = experiment: Tested in vivo for the biodistribution in rat ovaries at 1 hour after intravenous dose of 15 microCi of the drug and 15 ug of estradiol; type: ADME, organism-based, Female gonad; in short: as §3
Rattus norvegicus [10] = experiment: Tested in vivo for the biodistribution in rat muscle at 1 hour after intravenous dose of 15 microCi of drug in 10%ethanol saline; type: ADME, organism-based, Muscle tissue; in short: as §3
Rattus norvegicus [11] = experiment: Tested in vivo for the biodistribution in rat muscle at 1 hour after intravenous dose of 15 microCi of the drug and 15 ug of estradiol; type: ADME, organism-based, Muscle tissue; in short: as §3
Rattus norvegicus [12] = experiment: Tested in vivo for the biodistribution in rat fat at 1 hour after intravenous dose of 15 microCi of drug in 10%ethanol saline; type: ADME, organism-based, Adipose tissue; in short: as §2
Rattus norvegicus [13] = experiment: Tested in vivo for the biodistribution in rat fat at 1 hour after intravenous dose of 15 microCi of the drug and 15 ug of estradiol; type: ADME, organism-based, Adipose tissue
Rattus norvegicus [14] = experiment: Tested in vivo for the biodistribution in rat thymus after 3 hours following an intravenous dose of 15 microCi of drug in 10%ethanol saline; type: ADME, organism-based; in short: as §3
Rattus norvegicus [15] = experiment: Tested in vivo for the biodistribution in rat thymus at 1 hour after intravenous dose of 15 microCi of drug in 10%ethanol saline; type: ADME, organism-based; in short: as §3
Rattus norvegicus [16] = experiment: Tested in vivo for the biodistribution in rat thymus at 1 hour after intravenous dose of 15 microCi of the drug and 15 micro g of estradiol; type: ADME, organism-based; in short: as §3
Rattus norvegicus [17] = experiment: Tested in vivo for the biodistribution in rat uterus after 3 hours following an intravenous dose of 15 microCi of drug in 10%ethanol saline; type: ADME, organism-based; in short: as §3
Rattus norvegicus [18] = experiment: Tested in vivo for the biodistribution in rat uterus at 1 hour after intravenous dose of 15 microCi of drug in 10%ethanol saline; type: ADME, organism-based; in short: as §1
Rattus norvegicus [19] = experiment: Tested in vivo for the biodistribution in rat uterus at 1 hour after intravenous dose of 15 microCi of the drug and 15 micro g of estradiol; type: ADME, organism-based; in short: as §1
Rattus norvegicus [20] = experiment: Tested in vivo for the biodistribution in rat uterus/blood at 1 hour after intravenous dose of 15 microCi of drug in 10%ethanol saline; type: ADME, organism-based; in short: as §1
Rattus norvegicus [21] = experiment: Tested in vivo for the biodistribution in blood of female rat at 1 hour after intravenous dose of 15 microCi of drug in 10%ethanol saline; type: ADME, organism-based; in short: as §2
Rattus norvegicus [22] = experiment: Tested in vivo for the biodistribution in blood of female rat at 1 hour after intravenous dose of 15 microCi of the drug and 15 u g of estradiol; type: ADME, organism-based
Rattus norvegicus [23] = experiment: Tested in vivo for the biodistribution in rat bone after 3 hours following an intravenous dose of 15 microCi of drug in 10%ethanol saline; type: ADME, organism-based, Bone element; in short: as §2
Rattus norvegicus [24] = experiment: Tested in vivo for the biodistribution in rat kidney at 1 hour after intravenous dose of 15 microCi of drug in 10%ethanol saline; type: ADME, organism-based; in short: as §2
Rattus norvegicus [25] = experiment: Tested in vivo for the biodistribution in rat kidney at 1 hour after intravenous dose of 15 microCi of the drug and 15 u g of estradiol; type: ADME, organism-based
Rattus norvegicus [26] = experiment: Tested in vivo for the biodistribution in rat kidney after 3 hours following an intravenous dose of 15 microCi of drug in 10%ethanol saline; type: ADME, organism-based; in short: as §2
Rattus norvegicus [27] = experiment: Tested in vivo for the biodistribution in rat liver after 3 hours following an intravenous dose of 15 microCi of drug in 10%ethanol saline; type: ADME, organism-based; in short: as §3
Rattus norvegicus [28] = experiment: Tested in vivo for the biodistribution in rat liver at 1 hour after intravenous dose of 15 microCi of the drug and 15 u g of estradiol; type: ADME, organism-based; in short: as §3
Rattus norvegicus [29] = experiment: Tested in vivo for the biodistribution in rat muscle after 3 hours following an intravenous dose of 15 microCi of drug in 10%ethanol saline; type: ADME, organism-based, Muscle tissue; in short: as §3
[30] = Partition coefficient (logP); type: physicochemical; settings: octanol/water
In short: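 Octanol/water log P estimated from log k'w measured by reversed-phase HPLC (Minick method) on a C8 silica column.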

[31] = molecular target: T1, Alpha-fetoprotein (Rattus norvegicus) (UniProt P02773); experiment: Relative binding affinity for Alphafetoprotein
T1 sequence (whole entry): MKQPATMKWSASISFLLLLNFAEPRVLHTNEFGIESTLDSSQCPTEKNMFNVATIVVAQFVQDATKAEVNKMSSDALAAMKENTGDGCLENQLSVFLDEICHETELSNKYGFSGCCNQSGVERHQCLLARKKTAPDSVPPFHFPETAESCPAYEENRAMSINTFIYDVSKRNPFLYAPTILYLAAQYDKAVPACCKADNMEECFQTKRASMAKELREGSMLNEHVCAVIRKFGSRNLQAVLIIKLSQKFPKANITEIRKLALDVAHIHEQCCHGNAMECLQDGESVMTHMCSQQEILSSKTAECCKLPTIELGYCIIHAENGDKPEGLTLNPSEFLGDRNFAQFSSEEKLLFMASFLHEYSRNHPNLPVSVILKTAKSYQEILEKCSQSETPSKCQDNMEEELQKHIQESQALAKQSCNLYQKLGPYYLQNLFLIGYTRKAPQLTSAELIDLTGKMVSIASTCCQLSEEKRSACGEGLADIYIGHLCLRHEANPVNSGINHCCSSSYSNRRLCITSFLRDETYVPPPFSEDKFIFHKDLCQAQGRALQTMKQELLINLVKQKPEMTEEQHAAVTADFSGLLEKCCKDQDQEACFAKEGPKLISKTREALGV

[32] = molecular target: T2, Sex hormone-binding globulin (Homo sapiens) (UniProt P04278); experiment: Relative binding affinity against sex steroid binding protein (SBP)
T2 sequence (whole entry): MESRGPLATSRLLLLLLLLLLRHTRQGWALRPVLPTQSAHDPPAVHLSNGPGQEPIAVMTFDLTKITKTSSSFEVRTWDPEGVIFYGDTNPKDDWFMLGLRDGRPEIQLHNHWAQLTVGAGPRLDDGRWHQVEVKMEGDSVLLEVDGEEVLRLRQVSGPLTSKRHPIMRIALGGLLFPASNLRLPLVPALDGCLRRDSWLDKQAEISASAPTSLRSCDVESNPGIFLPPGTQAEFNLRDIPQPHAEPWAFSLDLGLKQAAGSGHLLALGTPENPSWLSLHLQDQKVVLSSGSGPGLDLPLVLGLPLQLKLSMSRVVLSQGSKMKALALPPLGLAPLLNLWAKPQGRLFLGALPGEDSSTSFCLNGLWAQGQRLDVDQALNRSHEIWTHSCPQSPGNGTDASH

Rattus norvegicus [33] = experiment: Tested in vivo for the biodistribution in rat ovaries at 1 hour after intravenous dose of 15 microCi of drug in 10%ethanol saline; type: ADME, organism-based, Female gonad; in short: as §3
Rattus norvegicus [34] = experiment: Tested in vivo for the biodistribution in rat uterus/muscle at 1 hour after intravenous dose of 15 microCi of drug in 10%ethanol saline; type: ADME, organism-based, Muscle tissue; in short: as §1
Rattus norvegicus [35] = experiment: Tested in vivo for the biodistribution in rat liver at 1 hour after intravenous dose of 15 microCi of drug in 10%ethanol saline; type: ADME, organism-based; in short: as §3
Rattus norvegicus [36] = experiment: Tested in vivo for the biodistribution in rat uterus/blood after 3 hours following an intravenous dose of 15 microCi of drug in 10%ethanol saline; type: ADME, organism-based; in short: as §1
[37] = molecular target: T3, Estrogen receptor (Rattus norvegicus) (UniProt P06211+Q62986)
[38] = molecular target: T3, Estrogen receptor (Rattus norvegicus); remark: listed apart in the source

- Injected (Rattus norvegicus [1]): 6.3%
- Injected (Rattus norvegicus [2]): 22.88%
- Injected (Rattus norvegicus [3]): 7.11%
- Injected (Rattus norvegicus [4]): 0.084%
- Injected (Rattus norvegicus [5]): 0.889%
- Injected (Rattus norvegicus [6]): 1.057%
- Injected (Rattus norvegicus [7]): 1.294%
- Injected (Rattus norvegicus [8]): 2.742%
- Injected (Rattus norvegicus [9]): 1.063%
- Injected (Rattus norvegicus [10]): 0.513%
- Injected (Rattus norvegicus [11]): 0.189%
- Injected (Rattus norvegicus [12]): 1.692%
- Injected (Rattus norvegicus [13]): 1.054%
- Injected (Rattus norvegicus [14]): 0.453%
- Injected (Rattus norvegicus [15]): 0.779%
- Injected (Rattus norvegicus [16]): 0.186%
- Injected (Rattus norvegicus [17]): 6.89%
- Injected (Rattus norvegicus [18]): 5.57%
- Injected (Rattus norvegicus [19]): 1.214%
- Injected (Rattus norvegicus [20]): 52.37%
- Injected (Rattus norvegicus [21]): 0.108%
- Injected (Rattus norvegicus [22]): 0.202%
- Injected (Rattus norvegicus [23]): 1.077%
- Injected (Rattus norvegicus [24]): 2.534%
- Injected (Rattus norvegicus [25]): 1.716%
- Injected (Rattus norvegicus [26]): 1.413%
- Injected (Rattus norvegicus [27]): 1.822%
- Injected (Rattus norvegicus [28]): 3.615%
- Injected (Rattus norvegicus [29]): 0.307%
- logP [30]: 3.72
- relative binding affinity (RBA) [31]: 0.079
- relative binding affinity (RBA) [32]: 0.55
- Injected (Rattus norvegicus [33]): 2.991%
- Injected (Rattus norvegicus [34]): 10.81%
- Injected (Rattus norvegicus [35]): 2.331%
- Injected (Rattus norvegicus [36]): 82.19%
- NSB [37]: 1.6
- BSI [38]: 158
SMILES: CC[C@H]1C[C@]2(C)[C@@H](O)[C@@H](F)C[C@H]2[C@@H]2CCc3cc(O)ccc3[C@@H]12
